From ChEMBL document CHEMBL1148185, “New cyanocyclines from a cyanide-treated broth of Streptomyces lusitanus” (1993)
Values after ≈ are worked out from the molar mass of the structure shown. Active and inactive are the calls of the source. The rule behind the calls is not given here.

Experiments:
Format in all cases: functional
Bacillus subtilis = assay: Antibacterial activity against Bacillus subtilis ATCC 6633 after 16 to 20 hrs
Outline: (§1)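 Broth microdilution MIC. Bacteria grown in brain heart infusion (BHI) broth at 37° for 24 h, then subcultured into fresh BHI for 8 h. Cultures diluted in 0.9% NaCl to McFarland 0.5 (ca. 10^8 cfu/ml), then diluted 20-fold in BHI. Two-fold antibiotic dilution series; 50 μl drug plus 50 μl culture per well. Incubated at 37° for 16–20 h.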

Escherichia coli = assay: Antibacterial activity against Escherichia coli ATCC 10536 after 16 to 20 hrs; outline: as §1
Proteus vulgaris = assay: Antibacterial activity against Proteus vulgaris after 16 to 20 hrs; outline: as §1
Klebsiella pneumoniae = assay: Antibacterial activity against Klebsiella pneumoniae A-''AD'' after 16 to 20 hrs; outline: as §1
Enterococcus faecalis = assay: Antibacterial activity against Streptococcus faecalis ATCC 29212 after 16 to 20 hrs; outline: as §1
Serratia marcescens = assay: Antibacterial activity against Serratia marcescens ATCC 13880 after 16 to 20 hrs; outline: as §1
Micrococcus luteus = assay: Antibacterial activity against Micrococcus luteus ATCC 4698 after 16 to 20 hrs; outline: as §1

SMILES	MIC (Bacillus subtilis)	MIC (Escherichia coli)	MIC (Proteus vulgaris)	MIC (Klebsiella pneumoniae)	MIC (Enterococcus faecalis)	MIC (Serratia marcescens)	MIC (Micrococcus luteus)	Activity (Bacillus subtilis)	Activity (Escherichia coli)	Activity (Proteus vulgaris)	Activity (Klebsiella pneumoniae)	Activity (Enterococcus faecalis)	Activity (Serratia marcescens)	Activity (Micrococcus luteus)
COC1=C(C)C(=O)C2=C(C1=O)[C@@H](CO)N1[C@H]3[C@H]4N[C@H](C[C@H]4[C@@H]4OCCN4[C@@H]23)[C@H]1C#N [CYANOCYCLINE B]	0.016 µg/mL (≈ 0.0388 µM)	0.25 µg/mL (≈ 0.606 µM)	1 µg/mL (≈ 2.42 µM)	0.031 µg/mL (≈ 0.0752 µM)	0.25 µg/mL (≈ 0.606 µM)	0.5 µg/mL (≈ 1.21 µM)	0.063 µg/mL (≈ 0.153 µM)	–	–	–	–	–	–	–
COC1=C(C)C(=O)C2=C(C1=O)[C@@H](CO)N1[C@H]3[C@H]4N[C@H](C[C@H]4[C@@H]4OCCN4[C@@H]23)[C@@H]1O	–	–	–	–	–	–	–	Active	Active	Active	Active	Active	Active	Active
COC1=C(C)C(=O)C2=C(C1=O)[C@@H](CO)N1[C@H]3[C@@H]4[C@@H](C[C@H]([C@H]1C#N)N4C)[C@H](C#N)N(CCO)[C@@H]23 [CYANOCYCLINE D]	0.061 µg/mL (≈ 0.135 µM)	0.5 µg/mL (≈ 1.1 µM)	0.5 µg/mL (≈ 1.1 µM)	0.125 µg/mL (≈ 0.276 µM)	0.25 µg/mL (≈ 0.551 µM)	0.25 µg/mL (≈ 0.551 µM)	0.125 µg/mL (≈ 0.276 µM)	–	–	–	–	–	–	–
COC1=C(C)C(=O)C2=C(C1=O)[C@@H](CO)N1[C@H]3[C@H]4[C@@H](C[C@H]([C@H]1C#N)N4C)[C@@H]1OCCN1[C@@H]23 [CYANOCYCLINE A]	0.031 µg/mL (≈ 0.0727 µM)	0.125 µg/mL (≈ 0.293 µM)	0.25 µg/mL (≈ 0.586 µM)	0.125 µg/mL (≈ 0.293 µM)	0.25 µg/mL (≈ 0.586 µM)	0.5 µg/mL (≈ 1.17 µM)	0.031 µg/mL (≈ 0.0727 µM)	–	–	–	–	–	–	–
COc1c(C)c(OC)c2c(c1OC)[C@@H](CO)N1[C@H]3[C@@H]4[C@@H](C[C@H]([C@H]1C#N)N4C)[C@@H]1OCCN1[C@@H]23	–	–	–	–	–	–	–	inactive	inactive	inactive	inactive	inactive	inactive	inactive
COc1c(C)c(O)c2c(c1O)[C@@H](CO)N1[C@H]3[C@@H]4[C@@H](C[C@H]([C@H]1O)N4C)[C@@H]1OCCN1[C@@H]23	–	–	–	–	–	–	–	Active	Active	Active	Active	Active	Active	Active
COc1c(C)c(O)c2c(c1O)[C@@H](CO)N1[C@H]3[C@@H]4[C@@H](C[C@H]([C@H]1C#N)N4C)[C@@H]1OCCN1[C@@H]23	–	–	–	–	–	–	–	Active	Active	Active	Active	Active	Active	Active
